IMP-1 inhibitor – blocks Pseudomonas aeruginosa IMP-1 metallo-beta-lactamase; purified IMP-1, nitrocefin hydrolysis, epi-absorbance fluorescence; inhibition, % at 5.6 µM; 290,000 compounds, 0.45% hits; AID 1556;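 active = inhibition above the mean plus 3 SD of all compounds in the same screening run, cut at about 4.5% in these data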;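 also: 0% = IMP-1 with DMSO and 100% = DMSO wells lacking enzyme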
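System: Purified IMP-1 | Read-out basis: Percent enzyme inhibition | Controls: IMP-1 with DMSO as 0%, enzyme-free DMSO as 100% | Replicates: One well per compound | Doses: 5.6 µM nominal single concentration | Detection: Epi-absorbance fluorescence, 480 nm excitation, 530 nm emission | Incubation: 25 °C, 15 min preincubation, 25 min reaction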
NALP3 yeast inh – inhibitors of NALP3 inflammasome in yeast; Yeast reconstituted NLRP3/ASC/caspase-1, beta-gal luminescence, 24 h; inhibition, % at 10 µM; 330,000 compounds, 0.39% hits; AID 2825;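 active = inhibition of 50% or more; inactive = inhibition below 50%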;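 also: plate controls were induced DMSO wells for no effect and uninduced yeast grown without galactose for full effect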
NALP1 inh – inhibitors of NALP1 inflammasome in yeast | S. cerevisiae NALP1/ASC/caspase-1 growth, X-gal OD620, 72 h | 280,000 compounds, 0.61% hits | inhibition, % at 10 µM | AID 2071; in the data active = inhibition mostly above about 24%, no sharp cut-off; inactive = mostly below about 32%
VIM-2 inhibitor – blocks Pseudomonas aeruginosa VIM-2 metallo-beta-lactamase; 290,000 compounds, 0.89% hits; purified VIM-2, nitrocefin hydrolysis, epi-absorbance fluorescence; inhibition, % at 5.6 µM;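 active = inhibition above the mean of all tested compounds plus 3 SD, cutoff set per screening run, cut at about 7.5% in these data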;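 also: red hydrolysis product quenches plate fluorescence so inhibitors raise well fluorescence; 0% = enzyme with DMSO and 100% = DMSO without enzyme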
PolyA inhibitor – blocks polyadenylation in yeast reporter cells; 300,000 compounds, 0.02% hits; activity score, % at 12 µM; S. cerevisiae SKY197-pL101 polyadenylation reporter, beta-gal luminescence; efflux-impaired pdr1/pdr3 knockout yeast; score 100 = 6 SD above DMSO;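 active = lowest replicate activity score at least 50, where 100 means six control SD above control mean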;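 also: yeast exposed to compound for 9 h at 30 °C; higher score means more reporter readthrough which indicates perturbed polyadenylation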
SUMO Mot1 rescue – inhibitors of SUMOylation pathway: yeast Mot1-301 growth rescue; S. cerevisiae Mot1-301 growth rescue, ATP luminescence, 38.5C; percent above DMSO median, 100 means doubled; growth rescue, % at 18.8 µM; 320,000 compounds, 1% hits;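 active = every valid replicate shows activation above 250% relative to neutral control wells; inactive = the rest, any valid replicate at or below 250%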;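 also: OY570 slx delta 5 strain wells were the positive control but not used for scaling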
Mot1 SUMO dose – SUMO pathway inhibitors in yeast Mot1-301 growth. shares compounds with SUMO Mot1 rescue. S. cerevisiae Mot1-301 galactose growth, ATP luminescence, 24 h; -100 = growth of slx-deleted rescue strain. growth activity, percent, % at 42 µM. 2,300 tested, under 10 active. AID 493004;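 active = Signal drops as the depositor expects, and the fitted half-maximal dose is no more than ten times the top valid tested dose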;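 also: more negative values mean stronger growth rescue toward the control strain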
* hit, by the source's call; nt = not tested or not shown; + = active, no number; ! = not confirmed by another sample. This is a sample that favours compounds with a hit; in the whole collection about 2.9% have one here.

SMILES | IMP-1 inhibitor | NALP3 yeast inh | NALP1 inh | VIM-2 inhibitor | PolyA inhibitor | SUMO Mot1 rescue | Mot1 SUMO dose
COc1ccc(CN2CCNC(=O)C2CC(=O)NCc2cn3ccc(C)cc3n2)c(OC)c1 (stereo unspecified) | -4 | 1 | -2 | -3 | -7 | 838* | -1
Cc1cc(C)n(C(=O)c2ccccc2[N+](=O)[O-])n1 | -3 | 9 | 19 | -1 | -4 | 438* | 0
CC(C)(C)CC(=O)Nc1cc(S(=O)(=O)N2CCOCC2)ccc1N1CCCC1 | -2 | 1 | 15 | -3 | 9 | 508* | 0
O=C(NCC(c1cccs1)N1CCOCC1)c1ccccc1NS(=O)(=O)c1cc([N+](=O)[O-])ccc1Cl (stereo unspecified) | 1 | 5 | 30 | 2 | 5 | 504* | -1
CCc1cc(/C(Cc2ccccn2)=N\O)c(O)cc1O | -5 | 2 | -11 | -7 | -3 | 486* | 0
Cc1ccc(S(=O)(=O)NCCS(=O)(=O)N2CCN(c3ccc(F)cc3)CC2)cc1 | nt | 23 | nt | nt | -14 | 543* | 2
COc1ccc(S(=O)(=O)N2CCN(C3CCCC(C)C3)CC2)cc1 (stereo unspecified) | -1 | 20 | 6 | 1 | -3 | 27 | nt
CCCC1Cc2c(sc3ncnc(N)c23)CO1 (stereo unspecified) | -4 | 6 | 7 | -2 | 12 | 420* | -1
COc1ccccc1C(c1c(N)n(C)c(=O)n(C)c1=O)C(C)[N+](=O)[O-] (stereo unspecified) | -1 | 22 | nt | 0 | 6 | 27 | nt
O=C(C[n+]1cc(-c2ccc(Cl)cc2)n2c1CCCCC2)c1ccccc1 | -2 | -3 | 6 | -3 | -4 | 52 | nt
OC1(c2cccs2)CN(c2ccc(Br)cc2)C2=[N+]1CCCS2 (stereo unspecified) | -2 | 23 | 7 | -1 | -9 | -1 | nt
O=C(COC(=O)[C@@H]1CC(O)CN1S(=O)(=O)c1ccccc1[N+](=O)[O-])Nc1ccc2ccccc2c1 (stereo partly specified) | -4 | 4 | -6 | 0 | -2 | 495* | 0
CC(=O)Nc1c(C(=O)c2ccccc2)oc2ccccc12 | 0 | 21 | -1 | 2 | -12 | -5 | nt
CN(CCOc1ccc(-c2ccn(S(=O)(=O)c3cccc4ccccc34)n2)cc1)c1ccccn1 | -3 | 12 | 32 | -3 | 6 | 643* | 0
COc1ccc(-c2cnc3n2CCCCC3)cc1 | -3 | 10 | nt | -3 | 13 | 15 | nt
COc1cccc(C(CNC(=O)C(c2ccccc2)c2ccccc2)N(C)C)c1 (stereo unspecified) | -1 | 2 | 2 | -2 | 2 | 162 | nt
Cc1nc2ccn(Cc3ccccc3)c(=O)c2cc1C(=O)N1CCN(c2ccccc2)CC1 | -1 | 11 | 24 | 3 | -14 | 5 | nt
COc1ccc(C(O)(C2CCCCC2)C(CN2CCOCC2)c2ccccc2)cc1 (stereo unspecified) | -3 | 5 | 6 | -2 | 3 | 143 | nt
O=C(CSc1ncccn1)c1ccccc1Br | -3 | -12 | nt | -1 | 0 | 436* | -1
Cc1ccc(S(=O)(=O)n2cccc2C)cc1 | nt | -25 | nt | nt | 14 | 688* | 0
CCOC(=O)C1(Cc2cccc(Cl)c2)CCCN(C(=O)CCOC)C1 (stereo unspecified) | -4 | -2 | 13 | -2 | -6 | 389* | 0
Cc1[nH]c2ccccc2c1/C=N/NC(=O)c1cccc(Br)c1 | -3 | 17 | 4 | -4 | 25 | 497* | 0
COc1ccc(OCC(=O)Nc2ccc(C)cc2)cc1 | 0 | 32 | 14 | -3 | 7 | 859* | 0
O=c1cnc2cc([N+](=O)[O-])ccc2[nH]1 | 3 | 4 | -3 | -5 | -4 | 848* | 0
COc1ccccc1CNc1nc(SC)ncc1CO | -1 | 8 | 28 | -2 | 32 | 474* | 0
SMILES | IMP-1 inhibitor | NALP3 yeast inh | NALP1 inh | VIM-2 inhibitor | PolyA inhibitor | SUMO Mot1 rescue | Mot1 SUMO dose
CC(=O)N/C(=C\c1ccccc1)C(=O)OCC(=O)c1ccc(F)cc1 | nt | 6 | nt | nt | -8 | -16 | nt
c1ccc(OCCCc2nc(-c3cccnc3)no2)cc1 | -7 | 14 | 0 | -5 | 0 | 456* | 1
COc1ccc(N2CCN(C3CCCN(Cc4cccc(OC)c4)C3)CC2)cc1 (stereo unspecified) | -2 | 21 | -2 | -3 | 5 | 667* | 0
O=C(CCc1nc(-c2ccc(Cl)cc2)no1)NC1CCCC1 | -3 | 24 | 14 | -2 | 6 | 6 | nt
O=C(N1CCOCC1)C1(S(=O)(=O)c2ccccc2)CC=CC1 | -2 | 4 | 10 | -3 | 6 | 639* | 0
CC(N=C(NC#N)Nc1ccncc1)C(C)(C)C (stereo unspecified) | -2 | 14 | 12 | -1 | 0 | 798*! | 0
CCOC(=O)c1ccc(NC(=O)c2c(NC(=O)CCC(=O)O)sc3c2CCCCC3)cc1 | -3 | 3 | -19 | -4 | 1 | 631* | 0
CC(/C=N/n1c(-c2ccccn2)n[nH]c1=S)=C\c1ccccc1 | -4 | 13 | 7 | 2 | 21 | 1 | nt
COc1cc(/C=N/NS(=O)(=O)c2ccc3ccccc3c2)ccc1OCc1ccc(C(=O)O)cc1 | -2 | 2 | 8 | -2 | 7 | 21 | nt
CC(C)[C@H](NC(=O)c1ccc(Br)cc1)C(=O)NC1CCCCC1 | nt | 26 | nt | nt | nt | nt | nt
C/C=C/C(=O)N1c2ccc(C)cc2C(C)=CC1(C)C | -3 | 20 | nt | -3 | -14 | 962* | 1
COc1ccc(C2=NCCn3nc4ccccc4c32)cc1 | nt | 17 | nt | nt | nt | 6 | nt
Cc1sc2nc(CN3CCCC3)nc(NCc3ccncc3)c2c1C | -4 | 6 | -1 | -4 | 1 | 802* | 0
COc1ccc(C2SCC(C(=O)O)N2C(C)=O)cc1 (stereo unspecified) | -5 | -11 | -53 | -3 | -8 | -1 | nt
Cc1sc(NC(=O)c2ccc(Cl)s2)c(C(N)=O)c1C | -3 | 38 | 14 | -4 | -25 | 23 | nt
CCCCc1cc(=O)oc2c(C)c(OCC(=O)NCCN3CCOCC3)ccc12 | 1 | 8 | 35 | 5 | -6 | 27 | nt

High-throughput results as filed in PubChem.
